Measurements taken from ChEMBL document CHEMBL1138317, “Antibacterial oxazolidinones possessing a novel C-5 side chain. (5R)-trans-3-[3-Fluoro-4- (1-oxotetrahydrothiopyran-4-yl)phenyl]-2- oxooxazolidine-5-carboxylic acid amide (PF-00422602), a new lead compound” (J Med Chem, 2007).
Converted amounts (≈) assume the structure as drawn. The source made the active and inactive calls. The rule behind the calls is not given here.

Legend:
[1] = system: Streptococcus pneumoniae; assay: Antibacterial activity against levofloxacin-penicillin-resistant Streptococcus pneumoniae SV1 SP3 by microbroth technology; format: functional
Outline: (§1)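 Drug-resistant panel strains (levofloxacin/oxacillin-resistant S. aureus, levofloxacin/penicillin-resistant S. pneumoniae, vancomycin-resistant E. faecalis and E. faecium). Broth microdilution MIC in µg/mL; value reported as MIC90 across the strains of each resistant group.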

[2] = system: Staphylococcus aureus; assay: Antibacterial activity against levofloxacin-oxacillin-resistant Staphylococcus aureus UC76 SA1 by micro-broth technology; format: functional; outline: as §1
[3] = system: Escherichia coli; assay: Inhibition of protein synthesis in Escherichia coli by cell-free transcription-translation assay; format: functional
Outline: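 E. coli cell-free coupled transcription/translation run in microtiter format with a luciferase reporter; luminescence was the read-out for protein synthesis.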

[4] = system: Enterococcus faecalis; assay: Antibacterial activity against vancomycin-resistant Enterococcus faecalis MGH2 EF1 by microbroth technology; format: functional; outline: as §1
[5] = system: Moraxella catarrhalis; assay: Antibacterial activity against Moraxella catarrhalis by microbroth technology; format: functional
Outline: (§2)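 MIC determined by broth microdilution, reported in µg/mL.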

[6] = system: Enterococcus faecium; assay: Antibacterial activity against vancomycin-resistant Enterococcus faecium by micro-broth technology; format: functional; outline: as §1
[7] = biological target: T1, Amine oxidase [flavin-containing] A (Homo sapiens, UniProt P21397); assay: Inhibition of human recombinant MAOA
T1 sequence (P21397 whole entry): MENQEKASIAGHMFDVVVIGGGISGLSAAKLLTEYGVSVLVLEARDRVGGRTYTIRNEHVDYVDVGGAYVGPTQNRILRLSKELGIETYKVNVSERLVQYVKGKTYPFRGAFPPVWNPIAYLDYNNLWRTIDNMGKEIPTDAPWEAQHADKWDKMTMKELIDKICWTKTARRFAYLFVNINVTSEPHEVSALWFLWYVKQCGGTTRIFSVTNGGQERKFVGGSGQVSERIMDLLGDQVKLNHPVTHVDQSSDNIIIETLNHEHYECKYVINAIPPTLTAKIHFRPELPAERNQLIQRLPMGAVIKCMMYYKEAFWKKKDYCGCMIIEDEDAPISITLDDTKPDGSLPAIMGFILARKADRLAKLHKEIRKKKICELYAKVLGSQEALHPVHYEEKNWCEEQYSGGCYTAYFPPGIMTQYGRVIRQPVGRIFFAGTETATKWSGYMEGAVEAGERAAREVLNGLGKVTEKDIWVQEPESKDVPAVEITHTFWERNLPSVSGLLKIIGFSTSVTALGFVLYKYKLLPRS

[8] = system: Haemophilus influenzae; assay: Antibacterial activity against Haemophilus influenzae by micro-broth technology; format: functional; outline: as §2
[9] = AUC (0 to 24 hrs) in Sprague-Dawley rat plasma at 40 mg/kg/day after 14 days; format: ADME, organism-based; design: dose 40 mg/kg/day, time < 24 hr
Outline: (§3)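 Female Sprague-Dawley rats received vehicle or drug by oral gavage daily for 14 days, at doses of 40-1000 (mg/kg)/day across the studies. End points were moribundity or lethality, hematology (RBC, hemoglobin, hematocrit, reticulocytes), bone marrow M:E ratio and plasma AUC(0-24).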

[10] = system: Rattus norvegicus; assay: Toxicity in Sprague-Dawley rat at 1000 mg/kg/day, po after 14 days; format: organism-based; design: route oral; settings: in vivo, 336 h; outline: as §3
[11] = system: Staphylococcus; assay: Bacteriostatic activity against Staphylococcus after 48 hrs by time kill study; format: functional, organism-based
[12] = system: Rattus norvegicus; assay: Effect on hematology in Sprague-Dawley rat assessed as decrease in reticulocytes at 200 mg/kg/day after 14 days; format: ADME, organism-based; design: scale not given: the % may be the effect or the level left; settings: in vivo, 336 h; outline: as §3
[13] = system: Rattus norvegicus; assay: Effect on hematology in Sprague-Dawley rat assessed as decrease in red blood cells at 200 mg/kg/day, po after 14 days; format: ADME, organism-based; design: route oral; scale not given: the % may be the effect or the level left; settings: in vivo, 336 h; outline: as §3
[14] = system: Staphylococcus aureus; assay: Antibacterial activity against Staphylococcus aureus UC76 in po dosed CD1 mouse systemic infection model assessed as mortality after 7 days; format: functional
[15] = system: Streptococcus pneumoniae; assay: Bactericidal activity against Streptococcus pneumoniae after 48 hrs by time kill study; format: functional, organism-based
Outline: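 Time-kill study: bacteria exposed continuously to drug at 2-16× the MIC and sampled over 48 h to assess eradication.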

[16] = system: Rattus norvegicus; assay: Effect on hematology in Sprague-Dawley rat assessed as increase in hematocrit at 200 mg/kg/day, po after 14 days; format: ADME, organism-based; design: route oral; settings: in vivo, 336 h
[17] = system: Staphylococcus aureus; assay: Antibacterial activity against methicillin-resistant Staphylococcus aureus SA1417 in po dosed CD1 mouse systemic infection model assessed as mortality after 7 days; format: functional
[18] = AUC (0 to 24 hrs) in Sprague-Dawley rat plasma at 200 mg/kg/day, po after 14 days; format: ADME, organism-based; design: dose 200 mg/kg/day, time < 24 hr, route oral; outline: as §3
[19] = system: Streptococcus pyogenes; assay: Antibacterial activity against Streptococcus pyogenes C203 by micro-broth technology; format: functional
[20] = system: Rattus norvegicus; assay: Effect on hematology in Sprague-Dawley rat assessed as decrease in hemoglobin at 200 mg/kg/day, po after 14 days; format: ADME, organism-based; design: route oral; scale not given: the % may be the effect or the level left; settings: in vivo, 336 h; outline: as §3
[21] = system: Staphylococcus aureus; assay: Antibacterial activity against […] in po dosed CD1 mouse systemic infection model assessed as mortality after 7 days; format: functional
[22] = system: Enterococcus; assay: Bacteriostatic activity against Enterococcus after 48 hrs by time kill study; format: functional, organism-based

SMILES: NC(=O)[C@H]1CN(c2ccc(C3CCOCC3)c(F)c2)C(=O)O1
- MIC [1]: 2 µg/mL (≈ 6.49 µM)
- MIC [2]: 4 µg/mL (≈ 13 µM)
- IC50 [3]: 6.1 µM
- MIC [4]: 4 µg/mL (≈ 13 µM)
- MIC [5]: > 8 µg/mL
- MIC [6]: 8 µg/mL (≈ 25.9 µM)
- IC50 [7]: 58 µM
- MIC [8]: > 8 µg/mL

SMILES: CC(=O)NC[C@H]1CN(c2ccc(N3CCOCC3)c(F)c2)C(=O)O1 [LINEZOLID]
- AUC at 24 h [9]: 105 µg·h/mL
- Activity [10]: Toxic
- MIC90 [1]: 1 µg/mL (≈ 2.96 µM)
- Activity [11]: Active
- Activity [12]: 97%
- Activity [13]: 9%
- PD50 [14]: 3.1 mg/kg
- MIC90 [2]: 4 µg/mL (≈ 11.9 µM)
- Activity [15]: Active
- Activity [16]: -9%
- IC50 [3]: 3.6 µM
- MIC90 [4]: 2 µg/mL (≈ 5.93 µM)
- PD50 [17]: 6.25 mg/kg
- MIC90 [6]: 4 µg/mL (≈ 11.9 µM)
- AUC at 24 h [18]: 666 µg·h/mL
- MIC [19]: 4 µg/mL (≈ 11.9 µM)
- Activity [20]: 9%
- IC50 [7]: 53 µM
- PD50 [21]: 5 mg/kg
- Activity [22]: Active
